# Results of several laboratories.
# Protocols differ between the studies behind these lines.
# Target: cAMP-dependent protein kinase catalytic subunit beta (PRKACB, Homo sapiens, UniProt P22694)
# Technique: competition with immobilised ligand
Structure (SMILES),test,setting,remaining binding
N[C@H]1CCN(c2nccc(-c3cnn4ncccc34)n2)C1,binding,1 µM,83%
CN(C)CC#Cc1ccc(OCCCc2sc(N3CCc4cccc(C(=O)Nc5nc6ccccc6s5)c4C3)nc2C(=O)O)c(F)c1,cell-free assay,1 µM,100%
O=C(c1ccc(Nc2ncc(Cl)c(-c3cc4ccccc4s3)n2)cc1)N1CCC(N2CCCC2)CC1,binding,1 µM,98%
O=C(NCC1CCOCC1)c1n[nH]cc1NC(=O)c1c(F)cccc1F,binding,1 µM,97%
c1cncc(-c2cccc(Nc3nccc(NC4CCCCC4)n3)c2)c1,binding,10 µM,56%
FC(F)(F)Oc1cccc(-c2cnc3ccc(-c4ccncc4)nn23)c1,cell-free assay,5 µM,98%
COc1cnc(Nc2cccc(S(N)(=O)=O)c2)nc1N1CCN(c2ccccc2)CC1,binding,1 µM,85%
CNC(=O)Nc1ccc2c(c1)[C@@]1(CC2)OC(=O)N(CC(=O)N(Cc2ccc(F)cc2)[C@@H](C)C(F)(F)F)C1=O,cell-free assay,1 µM,100%
COc1ccnn2ncc(-c3ccnc(N(C)C)n3)c12,binding,1 µM,95%
O=C(O)[C@@H]1[C@@H](Cn2nnc3ccccc3c2=O)CC[C@H]1C(=O)c1ccc(OCCC2CCOCC2)cc1,cell-free assay,1 µM,100%
COc1ncc2cc3ccccc3nc2c1C#N,cell-free assay,5 µM,97%
O=C(NCCCC1CCCCC1)c1ccc(CNC(=O)c2cnn(-c3ccccc3)c2C(F)(F)F)cc1,cell-free assay,0.1 µM,100%
C=CC(=O)N1CCC(C(=O)NCC(=O)N2CCN(c3nc(-c4cnc(N)nc4C(F)F)nc(N4CCOCC4)n3)CC2)CC1,binding,1 µM,90%
O=C(O)c1cc(-c2ccc(C3CCNCC3)cc2)c2ccc(-c3ccc(C(F)(F)F)cc3)cc2c1,cell-free assay,1 µM,100%
O=C(NCCCN1CCOCC1)c1ccc(Nc2nccc(-c3cc4ccccc4s3)n2)cc1,binding,1 µM,100%
C[C@H]1CCN(c2nccc(-c3cnn4ncccc34)n2)C1,binding,1 µM,99%
C[C@@H](c1ccc(-n2cnc3c(N)ncnc32)cc1)N1CCc2nn(C)c(Cc3ccccc3)c2C1=O,binding,0.1 µM,100%
Cc1cnn2ncc(-c3ccnc(N(C)C)n3)c2c1,binding,1 µM,96%
CCCCN(CCCC)C(=O)CN1C[C@@H](c2cc(OC)c3c(c2)OCO3)[C@H](C(=O)O)[C@H]1CC(C)(C)CCC,cell-free assay,1 µM,100%
CN(C)c1nccc(-c2cnn3ncccc23)n1,binding,1 µM,76%
O=C(NCCCN1CCOCC1)c1ccc(Nc2ncc(Cl)c(-c3ccc(Cl)s3)n2)cc1,binding,1 µM,100%
